Data as given in ChEMBL document CHEMBL1125901, “Synthesis and siderophore activity of albomycin-like peptides derived from N5-acetyl-N5-hydroxy-L-ornithine” (1991).
The source made the active and inactive calls. No cut-off for these calls is given here.

Legend:
Shigella flexneri [1] = test: The relative ability of compound to promote the growth of Shigella flexneri SA 240, a strain lacking the ability to synthesize siderophores was measured as zone stimulation at concentration of 100 uM; NA=No activity; type: functional, organism-based
Outline: (§1)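 SA240 (S. flexneri 2a SA100 iucD::Tn5, a siderophore-synthesis mutant) was grown overnight in Luria broth, then seeded at 10^3/mL into Luria agar with the iron chelator EDDA (250 µg/mL). Compounds were made as 10 mM water stocks and diluted in water to the test levels. Sterile disks holding 10 µL were laid on the agar and incubated 18 h at 37 °C. Diameters of the growth-stimulation zones were measured.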

Shigella flexneri [2] = test: The relative ability of compound to promote the growth of Shigella flexneri SA 240, a strain lacking the ability to synthesize siderophores was measured as zone stimulation at concentration of 1 mM; type: functional; outline: as §1
Shigella flexneri [3] = test: The relative ability of compound to promote the growth of Shigella flexneri SA 240, a strain lacking the ability to synthesize siderophores was measured as zone stimulation at concentration of 500 uM; type: functional; outline: as §1
Shigella flexneri [4] = test: The relative ability of compound to promote the growth of Shigella flexneri SA 240, a strain lacking the ability to synthesize siderophores was measured as zone stimulation at concentration of 5 mM; type: functional; outline: as §1
Shigella flexneri [5] = test: The relative ability of compound to promote the growth of Shigella flexneri SA 240, a strain lacking the ability to synthesize siderophores was measured as zone stimulation at concentration of 100 uM; type: functional; outline: as §1
Shigella flexneri [6] = test: The relative ability of compound to promote the growth of Shigella flexneri SA 240, a strain lacking the ability to synthesize siderophores was measured as zone stimulation at concentration of 50 uM; NA=No activity; type: functional, organism-based; outline: as §1
Shigella flexneri [7] = test: The relative ability of compound to promote the growth of Shigella flexneri SA 240, a strain lacking the ability to synthesize siderophores was measured as zone stimulation at concentration of 5 mM; NA=No activity; type: functional, organism-based; outline: as §1

| SMILES | Zone of stimulation (Shigella flexneri [1]) | Zone of stimulation (Shigella flexneri [2]) | Zone of stimulation (Shigella flexneri [3]) | Zone of stimulation (Shigella flexneri [4]) | Zone of stimulation (Shigella flexneri [5]) | Zone of stimulation (Shigella flexneri [6]) | Zone of stimulation (Shigella flexneri [7]) |
| --- | --- | --- | --- | --- | --- | --- | --- |
| CC(=O)N(O)CCC[C@H](NC(=O)[C@H](CCCN(O)C(C)=O)NC(=O)[C@@H](N)CCCN(O)C(C)=O)C(=O)N[C@H](CO)C(=O)O | inactive | 12 mm | 12 mm | 18 mm | – | – | – |
| CC(=O)N(O)CCC[C@H](NC(=O)[C@H](CCCN(O)C(C)=O)NC(=O)[C@@H](N)CCCN(O)C(C)=O)C(=O)N[C@@H](C(=O)O)c1ccc(O)cc1 | – | 40 mm | 25 mm | 45 mm | 15 mm | inactive | – |
| CC(=O)N(O)CCC[C@H](NC(=O)[C@H](CCCN(O)C(C)=O)NC(=O)[C@@H](N)CCCN(O)C(C)=O)C(=O)O | – | 37 mm | 30 mm | 40 mm | 13 mm | inactive | – |
| CC(=O)N(O)CCC[C@H](NC(=O)[C@H](CCCN(O)C(C)=O)NC(=O)[C@@H](N)CCCN(O)C(C)=O)C(=O)N[C@@H](C(=O)O)c1ccccc1 | – | 41 mm | 28 mm | 45 mm | 17 mm | inactive | – |
| CC(=O)N(O)CCC[C@H](NC(=O)[C@H](CCCN(O)C(C)=O)NC(=O)[C@@H](N)CCCN(O)C(C)=O)C(=O)N[C@H](CO)C(=O)N[C@H](CC(=O)O)C(=O)O | – | – | – | – | – | – | inactive |
| CC(=O)N(O)CCC[C@H](N)C(=O)O | – | – | – | – | – | – | inactive |
